In publication PMC7668563 (International journal of molecular biology (Edmond, Okla.), 2020):

Key:
[1] = target: T1, apo-human transferrin (apo-hTf) (Homo sapiens, UniProt P02787); assay: Fluorescence quenching of apo-hTf; format: binding; settings: for biomolecular quenching rate constant kq: kq=Ksv/τ0; for Stern-Volmer quenching constant Ksv / number of binding sites n: pH 7.4; for quenching association constant Ka: pH 7.4, modified Stern-Volmer
How it was run: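 Intrinsic fluorescence of apo-hTf in Tris-HCl pH 7.4 was titrated with test compound (Tris-HCl/2% DMSO). Conditions: excitation 280 nm, emission 290–500 nm, slits 10/5 nm, 1.0 cm quartz cell, at 296, 303, 310 and 317 K, triplicate titrations. Intensities were corrected for inner filter effect using absorbances at excitation and emission wavelengths. Ksv came from Stern-Volmer plots of F0/F vs [Q]; kq = Ksv/τ0 (τ0 ~1.0×10−8); Ka and n came from the modified Stern-Volmer equation.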

[2] = tested on: human colorectal adenocarcinoma cell line, HT-29; assay: MTT cell viability assay on HT-29, 72 h exposure; format: cell-based; settings: read-out: IC50 (±SD), HT-29, HT-29, 72 h of exposure
How it was run: (§1)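 HT-29 was grown in McCoy's 5A with 10% FBS. MCF-7 was grown in MEM with 10% FBS and 0.01 mg/mL insulin. Both were kept at 37°C, 5% CO2, trypsinized at 70–80% confluency and seeded at 1.5×10^4 cells/well for 24 h. Cells were then exposed for 72 h to test compound in 5% DMSO/95% medium, with DMSO-medium controls. MTT was added as a 2.67 mg/mL solution for 2 h. Formazan was dissolved in 10% Triton X-100/isopropanol and read at A570 minus A620. IC50 came from a sigmoidal fit of viability vs log concentration, eight replicas, triplicate, ±SD.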

[3] = target: T1, apo-human transferrin (apo-hTf); assay: Far-UV circular dichroism titration of apo-hTf, secondary structure content
How it was run: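 Apo-hTf (4.0×10−7 mol L−1) in 2 mM Tris-HCl pH 7.4 was titrated with a 1.0×10−3 mol L−1 stock of test compound in Tris-HCl/2% DMSO, to final 0–2.4×10−6 mol L−1. Far-UV CD was recorded from 190–250 nm under nitrogen in a 1.0 cm cell: six scans at 100 nm/min. Baseline was buffer ± DMSO at room temperature. α-Helix was derived from MRE at 208 nm; β-sheet and random coil by the CD-RRG method.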

[4] = tested on: human breast adenocarcinoma cell line, MCF-7; assay: MTT cell viability assay on MCF-7, 72 h exposure; format: cell-based; settings: MCF-7, 72 h of exposure
How it was run: as §1

[5] = target: T1, apo-human transferrin (apo-hTf); assay: Thermodynamic parameters of apo-hTf complex formation; format: binding
How it was run: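 Ksv values were obtained from apo-hTf fluorescence quenching at pH 7.4 at 296, 303, 310 and 317 K. ΔH°, ΔS° and ΔG° were derived from linear regression of ln(Ksv) vs 1/T (Van't Hoff equation).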

[6] = target: T1, apo-human transferrin (apo-hTf); assay: UV-Vis absorbance titration of apo-hTf; format: binding
[7] = target: T1, apo-human transferrin (apo-hTf); assay: Fluorescence resonance energy transfer; format: binding
How it was run: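 Emission spectrum of 1.0×10−5 mol L−1 apo-hTf and absorption spectrum of 1.0×10−5 mol L−1 test compound were recorded in 20 mM Tris-HCl pH 7.4 at room temperature, 260–450 nm, and their spectral overlap determined. E was calculated from apo-hTf fluorescence without and with equimolar test compound. R0 and donor–acceptor distance r came from Förster equations.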

T1 sequence (P02787 20-698): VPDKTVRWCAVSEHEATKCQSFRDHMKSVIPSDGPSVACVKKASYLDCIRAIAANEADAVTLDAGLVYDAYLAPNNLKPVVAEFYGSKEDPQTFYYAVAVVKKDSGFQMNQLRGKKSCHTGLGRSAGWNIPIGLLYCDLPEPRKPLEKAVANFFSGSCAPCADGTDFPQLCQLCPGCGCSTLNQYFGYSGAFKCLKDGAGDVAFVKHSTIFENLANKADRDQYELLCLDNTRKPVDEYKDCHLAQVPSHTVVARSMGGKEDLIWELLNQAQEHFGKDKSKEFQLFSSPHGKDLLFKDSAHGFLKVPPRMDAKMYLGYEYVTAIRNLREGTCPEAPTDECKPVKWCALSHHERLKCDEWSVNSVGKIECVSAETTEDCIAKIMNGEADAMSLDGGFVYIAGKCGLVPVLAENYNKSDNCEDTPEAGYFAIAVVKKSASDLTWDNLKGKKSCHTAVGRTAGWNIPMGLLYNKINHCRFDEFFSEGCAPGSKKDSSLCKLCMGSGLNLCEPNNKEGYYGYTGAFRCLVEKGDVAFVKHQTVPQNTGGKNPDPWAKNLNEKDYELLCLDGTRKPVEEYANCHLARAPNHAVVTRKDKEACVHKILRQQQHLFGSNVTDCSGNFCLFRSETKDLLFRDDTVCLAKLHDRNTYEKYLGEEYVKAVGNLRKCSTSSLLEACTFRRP

## [Cl-].[Cl-].[Hf+4].c1cc[cH-]c1.c1cc[cH-]c1 [Cp2HfCl2]
[1]; 296 K
  biomolecular quenching rate constant kq: 1.97e+11 M⁻¹ s⁻¹
  Stern-Volmer quenching constant Ksv: 1970 M⁻¹
  number of binding sites n: 1.15
  quenching association constant Ka: 8900 M⁻¹
[1]; 303 K
  biomolecular quenching rate constant kq: 1.57e+11 M⁻¹ s⁻¹
  Stern-Volmer quenching constant Ksv: 1570 M⁻¹
  number of binding sites n: 1.17
  quenching association constant Ka: 8100 M⁻¹
[1]; 310 K
  biomolecular quenching rate constant kq: 1.36e+11 M⁻¹ s⁻¹
  Stern-Volmer quenching constant Ksv: 1360 M⁻¹
  number of binding sites n: 1.18
  quenching association constant Ka: 7500 M⁻¹
[1]; 317 K
  biomolecular quenching rate constant kq: 1.24e+11 M⁻¹ s⁻¹
  Stern-Volmer quenching constant Ksv: 1240 M⁻¹
  number of binding sites n: 1.19
  quenching association constant Ka: 7000 M⁻¹
[2]
  IC50: 564 µM
[3]; compound concentration 0.4 (M)
  other secondary structure content of apo-hTf: 19.1%
  random coil content of apo-hTf: 33.7%
  α-helix content of apo-hTf: 29.7%
  β-sheet content of apo-hTf: 17.5%
[3]; compound concentration 0.8 (M)
  other secondary structure content of apo-hTf: 19.1%
  random coil content of apo-hTf: 33.8%
  α-helix content of apo-hTf: 29.5%
  β-sheet content of apo-hTf: 17.6%
[3]; compound concentration 1.2 (M)
  other secondary structure content of apo-hTf: 19.2%
  random coil content of apo-hTf: 33.8%
  α-helix content of apo-hTf: 29.3%
  β-sheet content of apo-hTf: 17.7%
[3]; compound concentration 1.6 (M)
  other secondary structure content of apo-hTf: 19.1%
  random coil content of apo-hTf: 34%
  α-helix content of apo-hTf: 29.1%
  β-sheet content of apo-hTf: 17.8%
[3]; compound concentration 2 (M)
  other secondary structure content of apo-hTf: 19.1%
  random coil content of apo-hTf: 34%
  α-helix content of apo-hTf: 29%
  β-sheet content of apo-hTf: 17.9%
[3]; compound concentration 2.4 (M)
  other secondary structure content of apo-hTf: 19.2%
  random coil content of apo-hTf: 34.1%
  α-helix content of apo-hTf: 28.7%
  β-sheet content of apo-hTf: 18%
[4]
  IC50 (±SD), MCF-7: proliferative activity
[4]; listed as Cp^2HfCl^2
  IC50 (±SD), MCF-7: Proliferative
[5]; 296 K
  ∆G°: -4.443 kcal/mol
[5]; 303 K
  ∆G°: -4.45 kcal/mol
[5]; 310 K
  ∆G°: -4.46 kcal/mol
[5]; 317 K
  ∆G°: -4.469 kcal/mol
[5]; pH 7.4, from Ksv at 296-317 K
  ∆H°: -4.08 kcal/mol
  ∆S°: 5.13 J/mol K
[6]; absorbance at 280 nm
  Ka at 280 nm: 2110 M⁻¹
[6]; absorbance of apo-hTf at 280 nm, pH 7.4
  Association constants, Ka, 280 nm: 2.11 10^3 M^−1
[7]; k^2=2/3, n=1.336, ØD=0.118
  Förster critical energy transfer distance R0: 6.91 nm
  binding distance r (donor-acceptor): 9.47 nm
[7]; room temperature, 1.0×10^−5 mol L^−1 each
  efficiency of energy transfer E: 0.131
